Test results reported in ChEMBL document CHEMBL3352791, “Thioaryl naphthylmethanone oxime ether analogs as novel anticancer agents” (J Med Chem, 2014).
pEC50, pIC50: −log10 of the molar value.

Key:
Ishikawa = assay: Antiproliferative activity against human ER-positive Ishikawa cells after 24 hrs by MTT assay; format: functional, cell-based
MDA-MB-231 [1] = assay: Antiproliferative activity against human ER-positive MDA-MB-231 cells after 24 hrs by MTT assay; format: functional, cell-based
MCF7 [2] = assay: Antiproliferative activity against human ER-negative MCF7 cells after 24 hrs by MTT assay; format: functional, cell-based
HeLa = assay: Antiproliferative activity against human HeLa cells after 24 hrs by MTT assay; format: functional, cell-based
[3] = Antiproliferative activity against human prostate, androgen receptor positive DU145 cells after 24 hrs by MTT assay; format: functional, cell-based, DU-145
[4] = Safety index, ratio of IC50 for human MCF10A cells to EC50 for human ER-positive MDA-MB-231 cells; conditions: MCF10A cells versus
MCF7 [5] = assay: Antiproliferative activity against human ER-negative MCF7 cells after 72 hrs by MTT assay; format: functional, cell-based; conditions: MCF7, 72 h
[6] = Cytotoxicity against human MCF10A cells after 72 hrs by MTT assay; format: ADME, cell-based; conditions: MCF-10A
MDA-MB-231 [7] = assay: Antiproliferative activity against human ER-positive MDA-MB-231 cells after 72 hrs by MTT assay; format: functional, cell-based; conditions: MDA-MB-231, 72 h
in vitro = conditions: human, MCF10A cells versus
[8] = Safety index, ratio of IC50 for human MCF10A cells to EC50 for human HCT116 cells; format: toxicity, cell-based, MCF-10A; conditions: MCF10A cells versus HCT116 cells, read-out: Ratio IC50/EC50
Method in brief: (§1)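 Safety index is the IC50 in the normal cells divided by the EC50 in the cancer cells. Both values come from MTT assays: cells in DMEM with 10% FBS, serum-starved 4 h, then exposed to compound across a 100nM-50µM dose range with 0.1% DMSO as vehicle control.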

SW-620 = assay: Antiproliferative activity against human SW620 cells after 24 hrs by MTT assay; format: functional, cell-based; conditions: SW-620, 24 h
Method in brief: (§2)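 MTT viability: cells seeded at 1×10^4 per well in DMEM with 10% FBS, left to adhere overnight, then serum-starved 4 h. Compounds were given at a range of doses, with 0.1% DMSO vehicle as control. EC50 was taken from dose-response curves spanning 100nM-50µM. Data are mean ± SEM from at least three independent experiments.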

[9] = Antiproliferative activity against human DLD1 cells after 24 hrs by MTT assay; format: functional, cell-based; conditions: DLD-1, 24 h; method in brief: as §2
[10] = Antiproliferative activity against human HCT116 cells after 24 hrs by MTT assay; format: functional, cell-based; conditions: HCT-116, 24 h; method in brief: as §2
[11] = Safety index, ratio of IC50 for human MCF10A cells to EC50 for human COLO205 cells; format: toxicity, cell-based, COLO 205; conditions: MCF10A cells versus COLO205 cells, read-out: Ratio IC50/EC50; method in brief: as §1
HEK293 = assay: Antiproliferative activity against HEK293 cells after 24 hrs by MTT assay; format: functional, cell-based; conditions: Homo sapiens, HEK293, 24 h; method in brief: as §2
[12] = Safety index, ratio of IC50 for human MCF10A cells to EC50 for human SW620 cells; format: toxicity, cell-based, SW-620; conditions: MCF10A cells versus SW620 cells, read-out: Ratio IC50/EC50; method in brief: as §1
[13] = Antiproliferative activity against human COLO205 cells after 24 hrs by MTT assay; format: functional, cell-based; conditions: COLO 205, 24 h; method in brief: as §2
[14] = Safety index, ratio of IC50 for human MCF10A cells to EC50 for human DLD1 cells; format: toxicity, cell-based, MCF-10A; conditions: MCF10A cells versus DLD1 cells, read-out: Ratio IC50/EC50; method in brief: as §1

SMILES	pEC50 (Ishikawa; Homo sapiens, Ishikawa, 24 h)	pEC50 (MDA-MB-231 [1]; Homo sapiens, MDA-MB-231, 24 h)	pEC50 (MCF7 [2]; Homo sapiens, MCF7, 24 h)	pEC50 (HeLa; Homo sapiens, HeLa, 24 h)	pEC50 ([3]; Homo sapiens, DU-145, 24 h)	further results
COc1ccc(/C(=N\OCCN(C)C)c2cccc3ccccc23)cc1	< 4.30	< 4.30	4.82	4.64	< 4.30	
CSc1ccc(/C(=N\OCCCN2CCOCC2)c2cccc3ccccc23)cc1	< 4.30	< 4.30	< 4.30	< 4.30	< 4.30	
CSc1ccc(/C(=N\OCCN2CCOCC2)c2cccc3ccccc23)cc1	< 4.30	< 4.30	< 4.30	< 4.30	< 4.30	
CSc1ccc(/C(=N\OC(C)CN(C)C)c2cccc3ccccc23)cc1 (configuration not stated)	< 4.30	< 4.30	< 4.30	< 4.30	< 4.30	
CCN(CC)CCO/N=C(\c1ccc(SC)cc1)c1cccc2ccccc12 [listing 1 of 4 here]						pEC50 (Ishikawa; ishikawa): 4.82; pEC50 (MDA-MB-231 [1]; mda-mb-231): 4.95; pEC50 (MCF7 [2]; mcf7): 4.83; pEC50 ([3]; du-145): 4.73
CCN(CC)CCO/N=C(\c1ccc(SC)cc1)c1cccc2ccccc12 [listing 2 of 4 here]						pEC50 (Ishikawa; ishikawa): 4.70; pEC50 (MDA-MB-231 [1]; mda-mb-231): 4.83; pEC50 (MCF7 [2]; mcf7): 4.73; pEC50 ([3]; du-145): 4.70
CSc1ccc(/C(=N\OCCN2CCCC2)c2cccc3ccccc23)cc1	5.22	5.30	5.18	5.18	5.02	selectivity ratio [4]: 1.4; pEC50 (MCF7 [5]): 5.30; pIC50 [6]: 5.26; pEC50 (MDA-MB-231 [7]): 5.42; selectivity ratio (in vitro): 1.1
COc1ccc(/C(=N\OCCN2CCOCC2)c2cccc3ccccc23)cc1	< 4.30	4.60	4.70	< 4.30	< 4.30	
CCOC(=O)CO/N=C(\c1ccc(SC)cc1)c1cccc2ccccc12	< 4.30	4.46	4.52	4.74	< 4.30	
CCCCN(C)CCCO/N=C(\c1ccc(SC)cc1)c1cccc2ccccc12	< 4.30	< 4.30	< 4.30	5.10	< 4.30	
O=C(c1ccc(OCCN2CCCCC2)cc1)c1c(-c2ccc(O)cc2)sc2cc(O)ccc12 [RALOXIFENE]	4.70	4.52	4.64		< 4.30	
CCN(CC)C(=O)CO/N=C(\c1ccc(SC)cc1)c1cccc2ccccc12	< 4.30	4.52	4.55	4.60	< 4.30	
CSc1ccc(/C(=N\OCCN(C(C)C)C(C)C)c2cccc3ccccc23)cc1	< 4.30	< 4.30	< 4.30	< 4.30	< 4.30	
CCN(CC)CCO/N=C(\c1ccc(SC)cc1)c1cccc2ccccc12 [listing 3 of 4 here]						pEC50 (Ishikawa; ishikawa): < 4.30; pEC50 (MDA-MB-231 [1]; mda-mb-231): < 4.30; pEC50 (MCF7 [2]; mcf7): < 4.30; pEC50 (HeLa; hela): < 4.30; pEC50 ([3]; du-145): < 4.30
COc1ccc(/C(=N\OCCN2CCCCCC2)c2cccc3ccccc23)cc1	< 4.30	4.52	4.60	4.69	4.46	
CSc1ccc(/C(=N\OCCN2CCCCC2)c2cccc3ccccc23)cc1	5.00	5.06	4.87	4.87	5.00	
CC/C(=C(\c1ccc(O)cc1)c1ccc(OCCN(C)C)cc1)c1ccccc1 [AFIMOXIFENE]	4.94	5.10	5.06		5.00	selectivity ratio [4]: 1.28; pEC50 (MDA-MB-231 [7]): 5.11
COc1ccc(/C(=N\OCCN2CCCCC2)c2cccc3ccccc23)cc1	< 4.30	< 4.30	4.74	4.82	< 4.30	

SMILES	pEC50 (Ishikawa; Homo sapiens, Ishikawa, 24 h)	pEC50 (MDA-MB-231 [1]; Homo sapiens, MDA-MB-231, 24 h)	pEC50 (MCF7 [2]; Homo sapiens, MCF7, 24 h)	pEC50 (HeLa; Homo sapiens, HeLa, 24 h)	pEC50 ([3]; Homo sapiens, DU-145, 24 h)	further results
COc1ccc(/C(=N\OC(C)CN(C)C)c2cccc3ccccc23)cc1 (configuration not stated)	< 4.30	< 4.30	< 4.30	< 4.30	< 4.30	
COc1ccc(/C(=N\OCCN2CCCC2)c2cccc3ccccc23)cc1	< 4.30	< 4.30	4.60	4.70	< 4.30	
CSc1ccc(/C(=N\OCCCN2CCC(C)CC2)c2cccc3ccccc23)cc1	< 4.30	4.70	5.19	< 4.30	5.00	
CSc1ccc(/C(=N\OCCN(C)C)c2cccc3ccccc23)cc1	5.05	4.89	4.85	4.85	4.82	
COc1ccc(/C(=N\OCCN(C(C)C)C(C)C)c2cccc3ccccc23)cc1	< 4.30	< 4.30	4.64	< 4.30	< 4.30	
CSc1ccc(/C(=N\OCCCCNCCc2ccccc2)c2cccc3ccccc23)cc1	< 4.30	4.70	4.74	< 4.30	< 4.30	
CCCCC(CC)CNCCCO/N=C(\c1ccc(OC)cc1)c1cccc2ccccc12 (configuration not stated)	< 4.30	< 4.30	< 4.30	< 4.30	< 4.30	
CSc1ccc(/C(=N\OCCCN(C)C)c2cccc3ccccc23)cc1	5.15	5.14	5.10	5.10	5.02	selectivity ratio [4]: 5.3; pEC50 (MCF7 [5]): 6.00; pIC50 [6]: 4.52; pEC50 (MDA-MB-231 [7]): 5.25; selectivity ratio (in vitro): 30
COc1ccc(/C(=N\OCCCN(C)C)c2cccc3ccccc23)cc1	< 4.30	< 4.30	4.69	< 4.30	< 4.30	
CSc1ccc(/C(=N\OCCCCN2CCCC2)c2cccc3ccccc23)cc1	< 4.30	< 4.30	< 4.30	< 4.30	< 4.30	
CCN(CCCCO/N=C(\c1ccc(SC)cc1)c1cccc2ccccc12)Cc1ccccc1	< 4.30	< 4.30	< 4.30	5.00	< 4.30	
CSc1ccc(/C(=N\OCCCN2CCCCC2)c2cccc3ccccc23)cc1	4.92	4.70	5.30	5.19	4.82	selectivity ratio [4]: 0.5; pEC50 (MCF7 [5]): 5.30; pIC50 [6]: 5.00; pEC50 (MDA-MB-231 [7]): 4.70; selectivity ratio (in vitro): 2
CSc1ccc(/C(=N\OCCN2CCCCCC2)c2cccc3ccccc23)cc1	< 4.30	< 4.30	< 4.30	< 4.30	< 4.30	
O=c1[nH]cc(F)c(=O)[nH]1 [FLUOROURACIL]						selectivity ratio [8]: 0.97; pEC50 (SW-620): < 4.30; pEC50 [9]: 4.79; pEC50 [10]: < 4.30; selectivity ratio [11]: 1.2; pIC50 (HEK293): 4.31; selectivity ratio [12]: 0.97; pEC50 [13]: 4.42; selectivity ratio [14]: 2.98
CSc1ccc(/C(=N\O)c2cccc3ccccc23)cc1	< 4.30	4.70	4.74	4.74	< 4.30	
CCN(CC)CCO/N=C(\c1ccc(OC)cc1)c1cccc2ccccc12	< 4.30	< 4.30	4.70	< 4.30	< 4.30	
CSc1ccc(/C(=N\OCCCCN2CCCCC2)c2cccc3ccccc23)cc1	4.74	4.74	5.10	4.74	5.12	selectivity ratio [4]: 0.5; pEC50 (MCF7 [5]): 5.10; pIC50 [6]: 5.00; pEC50 (MDA-MB-231 [7]): 4.74; selectivity ratio (in vitro): 1.2
CCN(CC)CCO/N=C(\c1ccc(SC)cc1)c1cccc2ccccc12 [listing 4 of 4 here]						pEC50 (Ishikawa; ishikawa): 4.60; pEC50 (MDA-MB-231 [1]; mda-mb-231): 5.06; pEC50 (MCF7 [2]; mcf7): 4.87; pEC50 (HeLa; hela): 4.70; pEC50 ([3]; du-145): 4.60
